Experimental data taken from ChEMBL document CHEMBL1135254, “Novel N-[1-(1-substituted 4-piperidinylmethyl)-4-piperidinyl]benzamides as potent colonic prokinetic agents” (Bioorg Med Chem Lett, 2002).

What was measured:
[1] = molecular target: 5-hydroxytryptamine receptor 4 (Cavia porcellus, UniProt O70528); assay: Inhibitory activity against 5-hydroxytryptamine 4 receptor of guinea pig striatum using [3H]GR-113808 as radioligand; assay type: tissue-based
Canis familiaris [2] = assay: Gastrointestinal motility was reported after intravenous administration at a dose 1 mg/kg to dogs as induction number of GMC (gaint migrating contractions); assay type: functional, Canis lupus familiaris
Procedure, shortened: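 Colonic contractions were recorded by a force transducer implanted on the ascending colon and analyzed by computer. Colonic motility is expressed as the number of giant migrating contractions induced after dosing.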

Canis familiaris [3] = assay: Gastrointestinal motility was reported after intravenous administration at a dose 1 mg/kg to dogs in stomach; assay type: functional, Canis lupus familiaris
Procedure, shortened: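 Contractions were recorded by force transducers implanted on the gastric antrum and analyzed by computer. The motor index is the area between the contraction wave and baseline, i.e. amplitude (voltage) × time in min over a fixed period. The index for the 30 min after dosing is expressed as a percentage of that for the 30 min before.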

Mus musculus = organism: Mus musculus; assay: Dose at which the compound induced fecal excretion in mice; assay type: organism-based, Feces; details: in vivo
Procedure, shortened: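 Unfasted mice were dosed subcutaneously, and fecal excretion was the read-out.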

Chain of 5-hydroxytryptamine receptor 4 (O70528 whole entry): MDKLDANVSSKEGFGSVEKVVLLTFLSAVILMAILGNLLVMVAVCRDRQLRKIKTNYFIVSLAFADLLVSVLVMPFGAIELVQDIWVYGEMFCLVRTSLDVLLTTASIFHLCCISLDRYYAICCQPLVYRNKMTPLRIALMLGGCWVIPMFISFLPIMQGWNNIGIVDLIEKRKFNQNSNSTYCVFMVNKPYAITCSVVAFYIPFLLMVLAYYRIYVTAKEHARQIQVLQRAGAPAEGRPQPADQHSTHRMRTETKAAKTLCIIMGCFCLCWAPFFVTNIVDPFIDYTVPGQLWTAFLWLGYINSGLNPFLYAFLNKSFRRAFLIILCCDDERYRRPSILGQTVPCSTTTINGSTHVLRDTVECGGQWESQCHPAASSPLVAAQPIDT

SMILES | IC50 [1] [nM] | Dose (Mus musculus) [mg/kg] | Induction number (Canis familiaris [2]) | Gastric motor index, % of pre-dose (Canis familiaris [3]) [%]
COc1cc(N)c(Cl)cc1C(=O)NC1CCN(CC2CCN(C(=O)CN)CC2)CC1 | 9.3 |  | 5 | 165
COc1cc(N)c(Cl)cc1C(=O)NC1CCN(CC2CCN(C(=O)CCN)CC2)CC1 | 9.5 |  | 3 | 107
COc1cc(N)c(Cl)cc1C(=O)NC1CCN(CC2CCN(CCCN)CC2)CC1 | 13.4 |  | 7 | 151
COc1cc(N)c(Cl)cc1C(=O)NCC(O)CN1CCC(CN2CCC(N)CC2)CC1 (stereo not drawn) | 40.6 |  |  | 
COc1cc(N)c(Cl)cc1C(=O)NC1CCN(CC2CCN(CCCCCN)CC2)CC1 | 11.2 |  | 4 | 194
COc1cc(N)c(Cl)cc1C(=O)NC1CCN(C(=O)C2CCN(C(=O)CCCN)CC2)CC1 | 425 |  | 2 | 132
COc1cc(N)c(Cl)cc1C(=O)NC1CCN(CC2CCN(CCCNS(C)(=O)=O)CC2)CC1 | 21.1 |  | 2 | 151
COc1cc(N)c(Cl)cc1C(=O)NC1CCN(CC2CCN(CC(C)CN)CC2)CC1 (stereo not drawn) | 14.3 |  | 1 | 177
COc1cc(N)c(Cl)cc1C(=O)NC1CCN(CC2CCN(CCN)CC2)CC1 | 14.3 |  |  | 127
COc1cc(N)c(Cl)cc1C(=O)NC1CCN(CC2CCN(CC(O)CN)CC2)CC1 (stereo not drawn) | 14.4 |  |  | 121
CCOc1cc(N)c(Cl)cc1C(=O)NCC1CN(Cc2ccc(F)cc2)CCO1 (stereo not drawn) [MOSAPRIDE] | 113 |  |  | 188

Molecules with a lower IC50 [1], results first:

IC50 [1] [nM] | Dose (Mus musculus) [mg/kg] | SMILES | Induction number (Canis familiaris [2]) | Gastric motor index, % of pre-dose (Canis familiaris [3]) [%]
3.99 |  | COc1cc(N)c(Cl)cc1C(=O)NC1CCN(CC2CCN(C(=O)CCCN)CC2)CC1 | 5 | 130
2.57 |  | CCCC(N)C(=O)N1CCC(CN2CCC(NC(=O)c3cc(Cl)c(N)cc3OC)CC2)CC1 (stereo not drawn) | 1 | 117
5.06 |  | COc1cc(N)c(Cl)cc1C(=O)NC1CCN(CC2CCN(C(=O)C(C)N)CC2)CC1 (stereo not drawn) |  | 127
3.91 |  | COc1cc(N)c(Cl)cc1C(=O)NC1CCN(CC2CCN(C(=O)CCCCN)CC2)CC1 |  | 112
2.53 |  | COc1cc(N)c(Cl)cc1C(=O)NC1CCN(CC2CCN(C(=O)C(N)C(C)C)CC2)CC1 (stereo not drawn) |  | 147
2.6 |  | COc1cc(N)c(Cl)cc1C(=O)NC1CCN(CC2CCN(C(=O)C(C)(C)N)CC2)CC1 |  | 112
6.47 | > 1 | COc1cc(N)c(Cl)cc1C(=O)NC1CCN(CC2CCN(CCCCN)CC2)CC1 | 6 | 148
5.08 |  | COc1cc(N)c(Cl)cc1C(=O)NC1CCN(CC2CCN(C(=O)C(C)CN)CC2)CC1 (stereo not drawn) |  | 121
